{"source": "ChEMBL document CHEMBL1152990", "about": "“The mechanism of action of beta-D-2'-deoxy-2'-fluoro-2'-C-methylcytidine involves a second metabolic pathway leading to beta-D-2'-deoxy-2'-fluoro-2'-C-methyluridine 5'-triphosphate, a potent inhibitor of the hepatitis C virus RNA-dependent RNA polymerase” (Antimicrob Agents Chemother, 2008)", "key": {"[1]": {"tested_on": "C[C@@]1(F)[C@H](O)[C@@H](COP(=O)(O)OP(=O)(O)OP(=O)(O)O)O[C@H]1n1ccc(=O)[nH]c1=O", "assay": "(§1) Activity of HCV NS5B polymerase S282T mutant", "details": "Hepacivirus hominis", "method_in_brief": "(§2)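 Recombinant HCV NS5B S282T (21-aa C-terminally truncated, E. coli-expressed, metal-affinity purified) in a de novo steady-state RNA synthesis assay on an unprimed minus-IRES RNA template. Run at 27°C in 50 mM HEPES pH 7.5 with 5 mM MgCl2 and 2 mM DTT. For the CTP analog, UTP/GTP/ATP were fixed at 10/100/100 μM while 32P-CTP and the inhibitor were varied. For the UTP analog, CTP/ATP/GTP were fixed at 10/100/100 μM while 32P-UTP and the inhibitor were varied.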"}, "[2]": {"tested_on": "C[C@@]1(F)[C@H](O)[C@@H](COP(=O)(O)OP(=O)(O)OP(=O)(O)O)O[C@H]1n1ccc(N)nc1=O", "assay": "as §1", "details": "Hepacivirus hominis", "method_in_brief": "as §2"}, "Hepacivirus hominis [3]": {"tested_on": "Hepacivirus hominis", "assay": "Ratio of Ki to Km for wild type HCV NS5B polymerase", "method_in_brief": "(§3)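 De novo RNA synthesis by NS5B lacking 21 C-terminal residues, in 50 mM HEPES pH 7.5 with 5 mM MgCl2 and 2 mM DTT at 27°C. Template was unprimed minus-IRES RNA, 2.8 μg each of enzyme and template. CTP 10 μM, ATP and GTP 100 μM; 32P-UTP and inhibitor were varied. Aliquots were quenched with EDTA/NaCl/citrate.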"}, "[4]": {"tested_on": "RNA-directed RNA polymerase (Hepacivirus hominis), O39930 [S282T]", "assay": "Ratio of Ki to Km for HCV NS5B polymerase S282T mutant", "method_in_brief": "as §2"}, "Hepacivirus hominis [5]": {"tested_on": "Hepacivirus hominis", "assay": "Fold resistance, ratio of Ki/Km for HCV NS5B polymerase S282T mutant to Ki/Km for wild type HCV NS5B polymerase", "method_in_brief": "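Ki and Km were measured for wild-type and S282T NS5B (C-terminal Δ21) by steady-state de novo RNA synthesis. Conditions were an unprimed minus-IRES template, 27°C, 50 mM HEPES pH 7.5, 5 mM MgCl2, 2 mM DTT, and varied 32P-labelled natural NTP with varied inhibitor. Fold resistance = (Ki/Km mutant)/(Ki/Km wild type).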"}, "[6]": {"tested_on": "C[C@@]1(F)[C@H](O)[C@@H](CO)O[C@H]1n1ccc(N)nc1=O", "assay": "Ratio of Kcat to Km for cloned 2'-deoxycytidine kinase in human HepG2 cells assessed as formation of formation of […] monophosphate by spectrophotometry", "format": "cell-based"}, "Huh-7 [7]": {"tested_on": "Huh-7", "assay": "Activity of cloned NDPK in human HuH7 cells assessed as formation of uridine triphosphate by spectrophotometry", "format": "cell-based", "method_in_brief": "(§4)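 Recombinant human kinase read out by PK/LDH coupling, following NADH oxidation at 340 nm. Rates were measured over varied substrate levels and fitted for steady-state parameters.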"}, "Huh-7 [8]": {"tested_on": "Huh-7", "assay": "Ratio of Kcat to Km for cloned NDPK in human HuH7 cells assessed as formation of uridine triphosphate by spectrophotometry", "format": "cell-based", "method_in_brief": "as §4"}, "Hepatitis C virus [9]": {"tested_on": "Hepatitis C virus", "assay": "Antiviral activity against wild type HCV infected in human HuH7 cells assessed as inhibition of viral RNA replication after 4 days by replicon assay in absence of DCTD inhibitor zedularine", "format": "functional", "details": "Hepacivirus hominis; Huh-7", "method_in_brief": "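Clone A Huh-7 replicon cells at 1,500 cells/well, without G418. Threefold serial compound dilutions were given with or without 100 μM zebularine, for 4 days at 37°C in 5% CO2. Replicon RNA was quantified by single-step multiplex RT-PCR, and activity was taken as ΔCT relative to the no-drug control.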"}, "Hepatitis C virus [10]": {"tested_on": "Hepatitis C virus", "assay": "Antiviral activity against HCV harboring NS5B polymerase S282T mutation infected in human HuH7 cells assessed as inhibition of viral RNA replication after 4 days by replicon assay in absence of DCTD inhibitor zedularine", "format": "functional", "details": "Hepacivirus hominis; Huh-7", "method_in_brief": "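Huh-7 clone A subgenomic replicon cells carrying NS5B S282T (selected by serial passage with 2′-C-methyladenosine) were seeded at 1,500 cells/well without G418. Threefold compound dilutions were added alone or with 100 μM zebularine, followed by 4 days at 37°C, 5% CO2. Replicon RNA was quantified by single-step multiplex RT-PCR, and activity was taken as ΔCT versus the no-drug control to give EC90.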"}, "Huh-7 [11]": {"tested_on": "Huh-7", "assay": "Ratio of Kcat to Km for cloned NDPK in human HuH7 cells assessed as formation of […] triphosphate by spectrophotometry", "format": "cell-based"}, "Hepacivirus hominis [12]": {"tested_on": "Hepacivirus hominis", "assay": "Activity of wild type HCV NS5B polymerase", "method_in_brief": "as §3"}, "[13]": {"biological_target": "T1, Uridine-cytidine kinase 1 (Homo sapiens) (UniProt Q9HA47)", "T1 sequence (whole entry)": "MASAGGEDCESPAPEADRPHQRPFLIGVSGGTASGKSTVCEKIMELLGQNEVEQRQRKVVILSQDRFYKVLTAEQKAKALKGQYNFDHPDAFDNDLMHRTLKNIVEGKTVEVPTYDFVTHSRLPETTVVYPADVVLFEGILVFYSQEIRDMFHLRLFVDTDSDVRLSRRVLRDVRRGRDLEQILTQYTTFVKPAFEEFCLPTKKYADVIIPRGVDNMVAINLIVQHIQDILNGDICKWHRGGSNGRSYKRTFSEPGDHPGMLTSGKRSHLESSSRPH", "assay": "Activity of cloned uridine-cytidine kinase 1 in human HuH7 cells up to 1 mM", "format": "cell-based", "details": "Huh-7"}, "[14]": {"biological_target": "Deoxycytidine kinase (Homo sapiens) (UniProt P27707)", "sequence (P27707 whole entry, looked up)": "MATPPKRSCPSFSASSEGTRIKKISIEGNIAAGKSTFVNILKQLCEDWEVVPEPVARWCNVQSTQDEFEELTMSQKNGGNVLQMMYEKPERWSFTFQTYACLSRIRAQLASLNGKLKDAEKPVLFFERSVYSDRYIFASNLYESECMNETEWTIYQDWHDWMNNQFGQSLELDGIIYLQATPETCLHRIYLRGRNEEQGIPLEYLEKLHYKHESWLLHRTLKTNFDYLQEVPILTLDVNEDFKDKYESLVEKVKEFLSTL", "assay": "Activity of cloned deoxycytidine kinase in human HepG2 cells up to 1 mM", "format": "cell-based"}, "[15]": {"biological_target": "T2, Thymidine kinase, cytosolic (Homo sapiens) (UniProt P04183)", "T2 sequence (whole entry)": "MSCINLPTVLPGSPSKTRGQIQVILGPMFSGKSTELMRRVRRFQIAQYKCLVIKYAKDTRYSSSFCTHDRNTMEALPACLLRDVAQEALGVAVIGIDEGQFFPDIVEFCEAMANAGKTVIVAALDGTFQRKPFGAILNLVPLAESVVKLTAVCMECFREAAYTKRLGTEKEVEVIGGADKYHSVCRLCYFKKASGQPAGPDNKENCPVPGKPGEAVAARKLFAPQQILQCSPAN", "assay": "Activity of thymidine kinase 1 up to 1 mM"}, "[16]": {"biological_target": "T3, Thymidine kinase 2, mitochondrial (Homo sapiens) (UniProt O00142)", "T3 sequence (whole entry)": "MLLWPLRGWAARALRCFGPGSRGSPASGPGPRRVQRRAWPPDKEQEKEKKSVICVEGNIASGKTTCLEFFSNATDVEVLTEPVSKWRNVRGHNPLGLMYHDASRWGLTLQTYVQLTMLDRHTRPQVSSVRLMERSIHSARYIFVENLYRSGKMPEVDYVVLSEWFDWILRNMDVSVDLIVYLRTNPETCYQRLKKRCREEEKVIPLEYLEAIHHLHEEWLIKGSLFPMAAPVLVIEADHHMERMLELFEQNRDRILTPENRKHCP", "assay": "Activity of thymidine kinase 2 up to 1 mM"}, "Huh-7 [17]": {"tested_on": "Huh-7", "assay": "Ratio of Kcat to Km for cloned NDPK in human HuH7 cells assessed as formation of RO2433 triphosphate by spectrophotometry", "format": "cell-based", "method_in_brief": "as §4"}, "[18]": {"biological_target": "Creatine kinase B-type (Homo sapiens) (UniProt P12277)", "sequence (P12277 whole entry, canonical isoform)": "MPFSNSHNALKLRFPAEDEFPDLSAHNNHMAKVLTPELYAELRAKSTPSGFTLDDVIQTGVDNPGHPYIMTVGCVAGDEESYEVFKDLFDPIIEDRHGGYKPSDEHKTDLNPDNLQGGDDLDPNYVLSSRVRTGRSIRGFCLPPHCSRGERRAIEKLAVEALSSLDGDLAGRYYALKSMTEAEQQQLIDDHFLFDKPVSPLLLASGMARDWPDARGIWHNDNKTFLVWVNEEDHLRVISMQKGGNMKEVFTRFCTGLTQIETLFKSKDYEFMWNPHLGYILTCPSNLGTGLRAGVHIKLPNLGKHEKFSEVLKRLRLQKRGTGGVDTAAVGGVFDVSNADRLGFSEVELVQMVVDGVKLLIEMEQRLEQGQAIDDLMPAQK", "assay": "Activity of human creatine kinase isoform BB assessed as formation of RO2433 triphosphate at 200 uM"}, "Homo sapiens": {"species_on_record": "Homo sapiens", "assay": "Activity of human creatine kinase isoform MB assessed as formation of RO2433 triphosphate at 200 uM"}, "[19]": {"biological_target": "Creatine kinase M-type (Homo sapiens) (UniProt P06732)", "sequence (P06732 whole entry, canonical isoform)": "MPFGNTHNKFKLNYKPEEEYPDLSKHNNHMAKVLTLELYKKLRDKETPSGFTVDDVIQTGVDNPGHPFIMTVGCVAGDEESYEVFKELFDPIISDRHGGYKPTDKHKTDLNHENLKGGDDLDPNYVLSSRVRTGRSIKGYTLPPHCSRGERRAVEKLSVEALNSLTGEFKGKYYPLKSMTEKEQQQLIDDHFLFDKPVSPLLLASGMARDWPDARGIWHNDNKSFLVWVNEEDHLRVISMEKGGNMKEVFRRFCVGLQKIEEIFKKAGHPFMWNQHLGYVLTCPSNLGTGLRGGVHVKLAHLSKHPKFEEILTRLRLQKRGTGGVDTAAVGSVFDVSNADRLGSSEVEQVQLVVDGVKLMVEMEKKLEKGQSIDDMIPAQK", "assay": "Activity of human creatine kinase isoform MM assessed as formation of RO2433 triphosphate at 200 uM"}, "[20]": {"biological_target": "T4, Phosphoglycerate kinase (Saccharomyces cerevisiae S288c) (UniProt P00560)", "T4 sequence (whole entry)": "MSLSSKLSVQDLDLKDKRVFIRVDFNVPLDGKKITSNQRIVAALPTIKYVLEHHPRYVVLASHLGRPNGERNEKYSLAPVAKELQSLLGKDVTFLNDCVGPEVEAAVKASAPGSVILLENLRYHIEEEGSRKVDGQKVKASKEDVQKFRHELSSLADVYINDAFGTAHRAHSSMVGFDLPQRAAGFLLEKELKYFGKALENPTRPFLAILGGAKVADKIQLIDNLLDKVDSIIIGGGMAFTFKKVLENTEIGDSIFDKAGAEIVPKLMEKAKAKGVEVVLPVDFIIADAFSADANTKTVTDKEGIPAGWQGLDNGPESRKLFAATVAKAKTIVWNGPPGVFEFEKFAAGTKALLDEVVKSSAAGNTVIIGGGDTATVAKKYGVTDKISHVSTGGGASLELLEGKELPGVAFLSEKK", "assay": "Activity of yeast 3-phosphoglycerate kinase assessed as formation of RO2433 triphosphate at 200 uM"}}, "note": "Calls of active or inactive are those of the source. The calls are words filed in the database; no cut-off is given here."}
{"molecule": "RNA-directed RNA polymerase (Hepacivirus hominis), O39930 S282T", "values": [{"measurement": "Km", "setting": "[1]", "result": 0.15, "unit": "µM"}, {"measurement": "Km", "setting": "[2]", "result": 0.052, "unit": "µM"}]}
{"molecule": "C[C@@]1(F)[C@H](O)[C@@H](COP(=O)(O)OP(=O)(O)OP(=O)(O)O)O[C@H]1n1ccc(=O)[nH]c1=O", "values": [{"measurement": "Ki/Km", "setting": "Hepacivirus hominis [3]", "result": 6.2}, {"measurement": "Ki/Km", "setting": "[4]", "result": 147}, {"measurement": "Ratio", "setting": "Hepacivirus hominis [5]", "result": 23.7}]}
{"molecule": "Deoxycytidine kinase (Homo sapiens), P27707", "values": [{"measurement": "kcat/Km", "setting": "[6]", "result": 1.9, "unit": "×10⁻⁴ /µM/s"}]}
{"molecule": "O=c1ccn([C@@H]2O[C@H](COP(=O)(O)OP(=O)(O)O)[C@@H](O)[C@H]2O)c(=O)[nH]1", "values": [{"measurement": "Km", "setting": "Huh-7 [7]", "result": 156, "unit": "µM"}, {"measurement": "kcat", "setting": "Huh-7 [7]", "result": 145, "unit": "s⁻¹"}, {"measurement": "kcat/Km", "setting": "Huh-7 [8]", "result": 930000, "unit": "M⁻¹ s⁻¹"}]}
{"molecule": "C[C@@]1(F)[C@H](O)[C@@H](COP(=O)(O)O)O[C@H]1n1ccc(=O)[nH]c1=O", "values": [{"measurement": "Activity", "setting": "Hepatitis C virus [9]", "result": "Active"}, {"measurement": "Activity", "setting": "Hepatitis C virus [10]", "result": "Active"}]}
{"molecule": "C[C@@]1(F)[C@H](O)[C@@H](COP(=O)(O)OP(=O)(O)O)O[C@H]1n1ccc(N)nc1=O", "values": [{"measurement": "kcat/Km", "setting": "Huh-7 [11]", "result": 15000, "unit": "M⁻¹ s⁻¹"}]}
{"molecule": "C[C@@]1(F)[C@H](O)[C@@H](COP(=O)(O)OP(=O)(O)OP(=O)(O)O)O[C@H]1n1ccc(N)nc1=O", "values": [{"measurement": "Km", "setting": "Hepacivirus hominis [12]", "result": 0.074, "unit": "µM"}, {"measurement": "Ki/Km", "setting": "Hepacivirus hominis [3]", "result": 0.8}, {"measurement": "Ki/Km", "setting": "[4]", "result": 6}, {"measurement": "Ratio", "setting": "Hepacivirus hominis [5]", "result": 7.5}]}
{"molecule": "C[C@@]1(F)[C@H](O)[C@@H](CO)O[C@H]1n1ccc(=O)[nH]c1=O", "values": [{"measurement": "Activity", "setting": "[13]", "result": "inactive"}, {"measurement": "Activity", "setting": "[14]", "result": "inactive"}, {"measurement": "Activity", "setting": "[15]", "result": "inactive"}, {"measurement": "Activity", "setting": "[16]", "result": "inactive"}]}
{"molecule": "C[C@@]1(F)[C@H](O)[C@@H](COP(=O)(O)OP(=O)(O)O)O[C@H]1n1ccc(=O)[nH]c1=O", "values": [{"measurement": "kcat/Km", "setting": "Huh-7 [17]", "result": 46000, "unit": "M⁻¹ s⁻¹"}, {"measurement": "Activity", "setting": "[18]", "result": "inactive"}, {"measurement": "Activity", "setting": "Homo sapiens", "result": "inactive"}, {"measurement": "Activity", "setting": "[19]", "result": "inactive"}, {"measurement": "Activity", "setting": "[20]", "result": "inactive"}]}
